# From PubChem
# Rows were chosen to be rich in hits. Some 2.1% of all compounds tested hit in one or more screens of this group.
# zVAD death inh: L929 zVAD cell death inhibition | L929 zVAD necroptosis rescue, ATP luminescence, 24 h; with zVAD 60 µM | viability rescue, % at 10 µM | hit rate 0.38% among 220,000 | AID 1377;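 active = activation, scaled between plate controls, above about 75%, limit read from the data; inactive = activation under that limit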;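 also: 0% = zVAD with DMSO and 100% = DMSO alone without zVAD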
# STAT3 blocker: STAT3 signaling inhibition; hit rate 0.89% among 190,000; AID 862; inhibition, % at 5.5 µM; U3A cells, IL-6 STAT3-luciferase reporter, luminescence; host cell line lacks STAT1;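 active = inhibition above the mean inhibition across all screened compounds plus 3 SD, cut at about 44% in these data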;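 also: 0% = DMSO only wells and 100% = 100 µM nifuroxazide control wells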
# STAT3 act-1: activators of IL-6 induced STAT3 signaling | U3A cells, IL-6 STAT3-luciferase reporter, luminescence; 100% = signal with IL-6 EC80 alone | activation (% of control), % at 5.6 µM | hit rate 0.91% among 190,000 | AID 871;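 active = activation above the screen-wide mean of compound activation plus 3 SD, cut at about 130% in these data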;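 also: 0% = background luminescence of wells with medium and substrate only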
#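 Test system: human U3A cells carrying STAT3-luciferase construct; control set: IL-6-only wells as 100% reference; timing: compound pre-incubation 1 h before IL-6, then 6 h stimulation at 37 °C; also added: IL-6 stimulus at 33 ng/mL final; evaluation: % activation versus median of IL-6-stimulated wells; detection: reporter luminescence signal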
# TNF necrop inh: TNF-alpha cell death inhibition in Jurkat FADD-/- cells; AID 463075; activation (protection from cell death), % at 10 µM; Jurkat FADD-/- TNF necroptosis rescue, ATP luminescence, 24 h; 0 = TNF only, 100 = no-TNF cells; hit rate 0.068% among 220,000;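 active = activation, meaning protection from cell death, of at least 50% relative to plate controls; inactive = activation below 50%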;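 also: necroptosis triggered by 40 ng/mL TNF-alpha added together with compound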
# STAT1 inh-1: STAT1 signaling inhibition; NIH 3T3 STAT1-luciferase reporter, IFN-gamma, luminescence; inhibition, % at 5.5 µM; hit rate 0.35% among 200,000; AID 920;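 active = inhibition above a set limit, the mean inhibition across all tested compounds plus 3 SD, cut at about 34% in these data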;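 also: 0% = IFN-gamma with DMSO and 100% = IFN-gamma with 300 µM nifuroxazide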
# STAT3 act-2: confirmation of STAT3 signaling activators; shares compounds with STAT3 act-1; U3A STAT3-luciferase reporter, IL-6 potentiation, luminescence; U3A cells lack STAT1; 100 means same as IL-6 alone; potentiation (% of control), % at 5.7 µM; hit rate 64% among 1,200; AID 1267;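 active = percent activation of the STAT3 luciferase reporter above a set limit taken from the earlier primary screen, cut at about 130% in these data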;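 also: 0% = background signal of medium plus substrate and 100% = median of IL-6 with DMSO wells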
# NFkB act 2: NF-kappaB activation in STAT3 activator counter-screen; shares compounds with STAT3 act-1; human cells, NF-kappaB reporter activation; activation (% of control), % at 5.7 µM; hit rate 11% among 1,200; AID 1309; in the data active = activation above about 120%;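 also: reporter induced by TNF-alpha stimulation; 100% = median of stimulated DMSO wells and 0% = no signal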
# STAT1 act: counter-screen for STAT3 activators: STAT1 activation; shares compounds with STAT3 act-1; NIH 3T3 STAT1-luciferase reporter, IFN-gamma, luminescence; activation (% of control), % at 5.7 µM; hit rate 13% among 1,200;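 active = activation above the solvent-only control well mean plus 3 SD, set per screening run, cut at about 120% in these data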;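 also: 100% = IFN-gamma with DMSO median signal so 100% means no change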
# STAT1 inh-2: STAT1 inhibition, confirmation assay; shares compounds with STAT1 inh-1; hit rate 55% among 200; AID 1263; NIH 3T3 STAT1-luciferase reporter, IFN-gamma, luminescence; inhibition, % at 5.5 µM;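 active = triplicate mean inhibition exceeding the hit cutoff computed for the primary STAT1 screen, cut at about 35% in these data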;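 also: 0% = DMSO with IFN-gamma and 100% = 300 µM nifuroxazide with IFN-gamma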
# NFkB inh: NF-kappaB inhibition in STAT1 inhibitor counter-screen | shares compounds with STAT1 inh-1 | HEK293T NF-kB luciferase reporter, TNF-alpha induced, luminescence | inhibition, % at 5.7 µM | hit rate 30% among 200;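 active = inhibition above the mean of solvent-only control wells plus 3 SD of those wells, cut at about 15% in these data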;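 also: 0% = DMSO with TNF-alpha and 100% = MG-132 control with TNF-alpha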
# STAT3 inh 2: STAT3 inhibition in STAT1 inhibitor counter-screen; AID 1310; shares compounds with STAT1 inh-1; U3A cells, IL-6 STAT3 luciferase reporter, luminescence; cells lacking STAT1; hit rate 20% among 200; inhibition, % at 5.7 µM;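 active = inhibition above the mean of solvent-only control wells plus 3 SD, set per campaign, cut at about 25% in these data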;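 also: 0% = IL-6 plus DMSO and 100% = IL-6 plus nifuroxazide control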
# zVAD necrop conf: confirmed blocker of zVAD induced death in L929 cells; hit rate 16% among 760; activation (protection from necroptosis), % at 10 µM; AID 463117; shares compounds with zVAD death inh; L929 zVAD-induced necroptosis rescue, ATP luminescence, 24 h;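 active = mean protection from necroptosis of at least 50% over duplicate tests; inactive = mean protection below 50%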;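 also: 0% = cells with zVAD alone and 100% = vehicle cells without zVAD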
# An asterisk follows results filed as active; i = inactive; nt = no result given.
SMILES,zVAD death inh,STAT3 blocker,STAT3 act-1,TNF necrop inh,STAT1 inh-1,STAT3 act-2,NFkB act 2,STAT1 act,others
COc1cc(C(C[N+](=O)[O-])c2c(C)[nH]c3ccccc23)cc(OC)c1OC (centres undefined),0,-48,142*,-5,14,126,98,92,
Cc1ccc2[nH]c(O)c(N=Nc3nc4ccccc4s3)c2c1,0,nt,nt,2,nt,nt,nt,nt,
C[n+]1c2n(c3ccccc31)N=C(c1ccccc1)CS2,1,-28,140*,-3,30,149*,106,79,
Cc1ccc(N=c2c([N+](=O)[O-])nn(-c3ccc4c(c3)OCCO4)n2O)cc1F,1,36,73,-4,16,nt,nt,nt,
CCOCCCn1cnc2c(c1=O)c1nc3ccccc3nc1n2-c1ccccc1,0,27,80,-5,7,nt,nt,nt,
Cc1ccc2cccc(NC(=S)NC(=O)c3c(Br)cnn3C)c2n1,0,-44,139*,-1,1,117,108,103,
CC(C)(C)c1ccc(NC(=O)COc2ccc(-n3ccnc3)cc2)cc1,71,30,77,-17,-10,nt,nt,nt,
CCCc1cc(=O)n2[nH]c(C)nc2n1,1,-54,153*,0,-8,108,102,93,
COCC(=O)Nc1ccc([N+](=O)[O-])cc1OC,0,18,87,0,-4,nt,nt,nt,
CC1=CC(=C2C(=O)c3ccccc3C2=O)C=C(C)N1Cc1ccco1,0,14,90,4,-71,nt,nt,nt,
CN1CCN(c2ccccc2NC(=O)c2cc3ccccc3o2)CC1,78*,-50,144*,3,-9,126,102,102,zVAD necrop conf=31
CN1CCN(Cc2nc3ccccc3c(=O)n2Cc2nc(-c3cccc([N+](=O)[O-])c3)cs2)CC1,-1,-10,118,2,62*,nt,nt,nt,STAT1 inh-2=38*;NFkB inh=3;STAT3 inh 2=-7
CCOC(=O)CSc1ncnc2c1cnn2-c1ccccc1,2,-38,138*,1,-4,91,101,96,
COC(=O)N/N=C1\CCCc2ccccc21,0,1,97,0,0,nt,nt,nt,
COc1ccc(-c2ccc(S(=O)(=O)NCC3CCCO3)cc2)cc1 (centres undefined),1,34,72,0,7,nt,nt,nt,
O=C(CN1CCC(NC(=O)c2ccco2)CC1)Nc1ccccc1[N+](=O)[O-],8,-40,138*,0,6,144*,104,92,
Cc1cc(NS(=O)(=O)c2ccc(NC(=O)C(C)Oc3ccc4c(C)cc(=O)oc4c3)cc2)no1 (centres undefined),0,2,101,0,-1,nt,nt,nt,
COc1ccc(CCNC(=O)Cn2c(=O)n(-c3cc(F)ccc3F)c(=O)c3sccc32)cc1OC,-2,8,97,-5,53*,nt,nt,nt,STAT1 inh-2=34;NFkB inh=3;STAT3 inh 2=7
O=C(O)c1cccnc1Br,1,4,102,0,-12,nt,nt,nt,
Nc1ccc(-c2nc3ccc(N)cc3o2)cc1,3,4,100,-7,-27,nt,nt,nt,
CCC(=O)NC(=S)Nc1ccc(NC(=S)NC(=O)c2ccc(C)cc2)cc1,1,9,95,1,6,nt,nt,nt,
O=c1[nH]nc(Cc2ccc3ccccc3n2)c2ccccc12,0,-58,147*,0,-11,125,105,115,
COC(=O)c1cccc(Nc2ccc([N+](=O)[O-])cn2)c1,45,16,90,3,-6,nt,nt,nt,
O=C(CN1CCN(c2ncccn2)CC1)N(Cc1ccccc1)c1ccc(F)cc1,0,4,97,0,-3,nt,nt,nt,
O=C(N/N=C/c1cc(Br)ccc1O)C(=O)Nc1ccccc1OC(F)(F)C(F)F,53,27,85,-18,-6,nt,nt,nt,
SMILES,zVAD death inh,STAT3 blocker,STAT3 act-1,TNF necrop inh,STAT1 inh-1,STAT3 act-2,NFkB act 2,STAT1 act,others
CCOC(=O)COn1c(=O)c(C)[n+]([O-])c2ccccc21,0,-4,108,0,-7,nt,nt,nt,
CCCCCCn1c(SCCCC)nc2c1c(=O)[nH]c(=O)n2C,0,-7,110,-2,1,nt,nt,nt,
CCn1c(NC(=O)c2cccs2)nc2ccccc21,81*,-45,146*,28,-6,131,106,107,zVAD necrop conf=3
CC(CCc1ccccc1)NC(=O)COC(=O)c1cccs1 (centres undefined),-1,0,104,-1,-3,nt,nt,nt,
Cc1cc(C)c(C(=O)CN2C(=O)NC3(CCCCCC3)C2=O)cc1C,5,-4,107,2,-26,nt,nt,nt,
CN(C)C(=O)N1CCC(C(=O)NCc2cccs2)CC1,3,-49,145*,1,1,95,102,100,
Cc1ccc(C(=O)Nc2nccs2)cc1,86*,-54,144*,12,-6,165*,118,128*,zVAD necrop conf=39
NC(=O)C1CNc2ccccc2O1 (centres undefined),-1,-67,156*,0,-3,148*,105,100,
Oc1c(-c2cc(-c3ccco3)[nH]n2)ccc2ccccc12,1,-76,164*,-1,-18,166*,154*,116,
CC1CC(C)(C)N2C(=O)C3(Nc4ccccc4S3)c3cccc1c32 (centres undefined),1,-1,107,-1,6,nt,nt,nt,
Cc1nc2c(-c3ccc(Cl)cc3)cnn2c2c1CCC2,74,-51,142*,2,-3,151*,110,110,
COc1cc(OC)cc(C(=O)Oc2ccc(/C=N/Nc3nc4ccccc4s3)cc2OC)c1,77*,-51,148*,3,-23,151*,97,155*,zVAD necrop conf=5
O=C(O)c1cc2ccc3ccccc3c2oc1=O,0,-58,152*,-1,-1,132,99,99,
Cc1cccc(CSC(Nc2ccc(F)cc2)=C(C#N)C#N)c1,1,21,82,-11,24,nt,nt,nt,
Cc1ccc(S(=O)(=O)Nc2cc(C(C(=O)OC(C)C)C(=O)C(F)(F)F)c(O)c3ccccc23)c(C)c1 (centres undefined),2,-45,138*,-7,-3,110,102,102,
